Measurements from ChEMBL document CHEMBL1124167, “Syntheses and gastric acid antisecretory properties of the H2-receptor antagonist. N-[3-[3-(1-piperidinylmethyl)phenoxy]propyl]thieno[3,4-d]isot hiazol-3-amine 1,1-dioxide and related derivatives” (J Med Chem, 1988).
The source made the active and inactive calls. The rule behind the calls is not given here.

Tested on: Rattus norvegicus
Assay: In vivo inhibitory activity against basal acid secretion in pylorus-ligated rat was determined at a dose of 4 mg/kg
Assay type: functional
Details: not given
Summary of the method: (§1)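 Male SD/CD rats (190–260 g), fasted 24 h with water, groups of 10. Pylorus ligated under methohexital (40 mg/kg). Drug in 0.25% aqueous methylcellulose given intraduodenally (1 mL/kg) right after ligation. Killed 4 h later. Gastric juice volume × acid concentration (titration to pH 7.0 with 0.1 N NaOH) gives total acid output, expressed as percent inhibition vs vehicle controls.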

Row | Compound | Total acid output
1 | O=Cc1cccc(OCCCNC2=NS(=O)(=O)c3cscc32)c1 | 89%
2 | CCCN(CCC)Cc1cccc(OCCCNC2=NS(=O)(=O)c3cscc32)c1.Cl | 16%
3 | O=S1(=O)N=C(NCCCOc2cccc(CN3CC=CCC3)c2)c2cscc21 | 18%
4 | N=C(N)Nc1nc(CSCCNC2=NS(=O)(=O)c3cscc32)cs1 | 83%
5 | Cl.O=S1(=O)N=C(NCCCOc2cccc(CN3CCCC3)c2)c2cscc21 | 19%

Tested on: Rattus norvegicus
Assay: In vivo inhibitory activity against basal acid secretion in pylorus-ligated rat was determined at a dose of 8 mg/kg
Assay type: functional
Details: not given
Summary of the method: as §1

Row | Compound | Total acid output
6 | Cl.NS(=O)(=O)c1cscc1C(=O)NCCCOc1cccc(CN2CCCCC2)c1.O | 36%
7 | O=C(c1cccc(OCCCNC2=NS(=O)(=O)c3cscc32)c1)N1CCCCC1 | 94%
8 | O=S1(=O)N=C(NCCCOc2ccc(CN3CCCCC3)cc2)c2cscc21 | 21%
9 | O=S1(=O)N=C(NCCCOc2cccc(CN3CCCCC3)c2)c2sccc21 | 12%
10 | O=S1(=O)N=C(NCCCOc2cccc(CN3CCCCC3)c2)c2cscc21 | 16%
11 | Cc1[nH]cnc1CSCCNC1=NS(=O)(=O)c2cscc21 | 87%
12 | NS(=O)(=O)c1cscc1C(=O)NCCCOc1cccc(C=O)c1 | 94%

Tested on: Rattus norvegicus
Assay: In vivo inhibitory activity against basal acid secretion in pylorus-ligated rat was determined at a dose of 4 mg/kg; Inactive
Details: not given

Row | Compound | Activity
13 | O=Cc1cccc(OCCCNC2=NS(=O)(=O)c3cscc32)c1 | inactive

Species on record: Canis familiaris
Assay: Efficacy against histamine stimulation was determined in dog
Assay type: functional
Details: Canis lupus familiaris
Summary of the method: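 Gastric pouch dogs fasted 18 h with water, baseline from two 15-min samples. Drug in 0.9% saline given by oral gavage 30 min before histamine diphosphate (64 μg/kg base, sc). Samples collected at 15-min intervals and acid titrated to pH 7.0 with 0.1 N NaOH. Total acid output summed over 1 h, percent inhibition vs the same dog's saline run, runs ≥3 days apart.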

Row | Compound | ED50
14 | O=S1(=O)N=C(NCCCOc2cccc(CN3CCCCC3)c2)c2cscc21 | 0.35 mg/kg
15 | CN/C(=C\[N+](=O)[O-])NCCSCc1ccc(CN(C)C)o1 [RANITIDINE] | 0.93 mg/kg
